# Assay outcomes (PubChem)
# In the library only some 0.83% were active in any assay of this set; here they are far more common.
# RGS4-Gao reg: human RGS4-Galphao interaction regulation; P09471; Multiplexed bead flow cytometry, RGS4-Galphao binding; actives lie on both sides; binding response (% of control), % at 10 µM; 220,000 compounds, 0.33% hits; in the data active = binding response below about 49% or above about 150%; inactive = in between;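 note: fluorescent Galphao activated with aluminum fluoride binding bead-coupled RGS4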
# Target sequence (P09471 whole entry, looked up): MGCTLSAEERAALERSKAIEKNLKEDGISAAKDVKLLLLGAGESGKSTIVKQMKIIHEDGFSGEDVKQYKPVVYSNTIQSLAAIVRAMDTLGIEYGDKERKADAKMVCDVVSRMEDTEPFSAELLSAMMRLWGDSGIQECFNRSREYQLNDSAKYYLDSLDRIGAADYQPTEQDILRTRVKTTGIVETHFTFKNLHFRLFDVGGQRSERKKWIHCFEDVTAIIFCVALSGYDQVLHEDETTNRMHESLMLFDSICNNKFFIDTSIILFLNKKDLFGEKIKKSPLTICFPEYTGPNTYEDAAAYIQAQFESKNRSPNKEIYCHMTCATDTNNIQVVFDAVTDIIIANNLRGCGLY
# RGS7-Gao: human RGS7-Galphao interaction regulation. P09471. Multiplexed bead flow cytometry, RGS7-Galphao binding; actives lie on both sides. binding response (% of control), % at 10 µM. 220,000 compounds, 0.35% hits; in the data active = binding response below about 49% or above about 150%; inconclusive = no clear call, values can overlap the other calls; inactive = in between;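 note: fluorescent Galphao held in activated GDP-AlF4 state binding bead-coupled RGS7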
# ABCG2 block: blocks JC-1 efflux by human ABCG2 transporter; Q9UNQ0; IgMXP3 cells, flow cytometry; inhibition, % at 6.6 µM; 190,000 compounds, 0.1% hits; AID 1325;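 active = inhibition above 80%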
#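 System: two drug-resistant human cell lines, ABCG2 and ABCB1; controls: nicardipine high and DMSO low controls; times: 10 min exposure at 25 °C with rotation, no wash; detection: flow cytometry of retained JC-1 fluorescence; read-out basis: percent efflux inhibition, scaled nicardipine 100% to DMSO 0%; doses: one concentration, 6.6 µM final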
# RGS8-Gao reg: modulates binding of RGS8 to human Galphao | multiplexed bead flow cytometry; actives lie on both sides | response (percent of control binding), % at 10 µM | 220,000 compounds, 0.34% hits | AID 1423; in the data active = response below about 60% or above about 140%; inactive = in between;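 note: Galphao activated as the GDP aluminium fluoride complex binding bead-coupled RGS8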
# ABCB1 inh: inhibitors of human ABCB1 transporter, ABCG2 counter-screen; P08183; CCRF-Adr cells, JC-1 efflux, flow cytometry; inhibition, % at 6.6 µM; 190,000 compounds, 0.067% hits; in the data active = inhibition above about 40%;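 note: higher value means more JC-1 retained so stronger ABCB1 efflux block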
# RGS16-Gao HTS: RGS16-Galphao interaction regulator (human); O15492+P09471; bead-based flow cytometry RGS16-Galphao binding, fluorescence; actives lie on both sides; binding response (% of control), % at 10 µM; 220,000 compounds, 0.38% hits; AID 1441;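 note: Galphao activated by GDP with aluminum fluoride before binding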
# Target sequence (O15492 whole entry, looked up): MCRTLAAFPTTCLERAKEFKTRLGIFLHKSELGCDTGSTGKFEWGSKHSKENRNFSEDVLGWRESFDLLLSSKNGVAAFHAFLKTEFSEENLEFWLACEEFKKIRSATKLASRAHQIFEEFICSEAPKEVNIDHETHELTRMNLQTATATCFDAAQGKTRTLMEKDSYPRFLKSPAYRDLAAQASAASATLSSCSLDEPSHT
# Target sequence (P09471 whole entry, looked up): as the sequence (P09471 whole entry, looked up) above
# RGS4-Gao HTS: regulators of human RGS4-Galphao interaction. shares compounds with RGS16-Gao HTS. multiplexed bead flow cytometry, RGS–Galpha-o binding. RGS4–Galpha-o binding response, % at 10 µM. 1,600 compounds, 99% hits. AID 1504;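 note: fluorescently labeled Galpha-o bound to GDP with aluminium fluoride binding biotinylated RGS beads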
# Biotin-avidin: biotin-avidin bead binding disruption counter-screen; shares compounds with RGS16-Gao HTS; streptavidin beads, fluorescein-biotin binding, flow cytometry; inhibition, % at 10 µM; 1,700 tested, under 10 active; AID 1783;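 active = inhibition above 50%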;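 note: median green fluorescence of gated singlet beads compared with DMSO control wells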
# RGS8-Gao confirm: confirmation of regulators of human RGS8-Galphao interaction | bead-based flow cytometry RGS8-Galphao binding, fluorescence; actives lie on both sides | binding response (% of control), % at 10 µM | 1,700 compounds, 3% hits | shares compounds with RGS16-Gao HTS; in the data active = binding response below about 72% or above about 130%; inactive = in between;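 note: Galphao activated as GDP AlF4 complex before binding bead RGS8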
# RGS7-Gao single: confirmation of regulators of human RGS7-Galphao interaction. response (percent of control binding), % at 10 µM. bead-based flow cytometry RGS7-Galphao binding; actives lie on both sides. shares compounds with RGS16-Gao HTS. 1,700 compounds, 7.8% hits; in the data active = response below about 75% or above about 130%; inactive = in between;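 note: fluorescent Galphao activated with GDP and aluminum fluoride binding bead-coupled RGS7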
# RGS16-Gao conf: confirmation of regulators of human RGS16-Galphao interaction | response (% of control binding), % at 10 µM | 1,700 compounds, 4% hits | bead-based flow cytometry, RGS16-Galphao binding; actives lie on both sides | shares compounds with RGS16-Gao HTS; in the data active = response below about 74% or above about 130%; inactive = in between;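 note: Galphao activated as the GDP aluminium fluoride complex binding bead-coupled RGS16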
# RGS4-Gao confirm: confirmation of regulators of human RGS4-Galphao interaction; shares compounds with RGS16-Gao HTS; RGS4-Galphao binding, multiplexed bead flow cytometry; actives lie on both sides; binding response (% of control), % at 10 µM; 1,700 compounds, 4% hits; AID 1840; in the data active = binding response below about 74% or above about 130%; inactive = in between
# RGS19-Gao single: RGS19-Galphao interaction regulation, single point confirmation; shares compounds with RGS16-Gao HTS; bead-based flow cytometry RGS19-Galphao binding; actives lie on both sides; response (percent of control binding), % at 10 µM; 1,700 compounds, 5% hits; AID 1841; in the data active = response below about 50% or above about 160%; inactive = in between
# A number is an active result; - = inactive; ? = inconclusive; . = no result given; [ ] = another dose, or the depositor's remark. Unless noted, the rule behind the calls is not given here.
SMILES,RGS4-Gao reg,RGS7-Gao,ABCG2 block,RGS8-Gao reg,ABCB1 inh,RGS16-Gao HTS,RGS4-Gao HTS,Biotin-avidin,RGS8-Gao confirm,RGS7-Gao single,RGS16-Gao conf,RGS4-Gao confirm,RGS19-Gao single
COC(=O)c1cc(=O)n2c(sc3ccccc32)c1C#N,-,?,.,-,.,-,.,.,.,.,.,.,.
Cc1cc(N2CCN(c3nnnn3-c3ccccc3)CC2)n2ncnc2n1,-,-,-,140[activator],-,-,131,-,-,-,-,-,-
COc1ccc(-c2ccc(OC)cc2)cc1,.,.,-,.,-,.,.,.,.,.,.,.,.
CCn1c(Sc2nc(C)nc3scc(-c4cccs4)c23)n[nH]c1=O,.,.,-,.,-,.,.,-,-,-,-,-,-
O=C(Cc1ccccc1F)Nc1cccc2cccnc12,-,-,-,-,-,-,.,.,.,.,.,.,.
O=C1C=C(c2ccccc2)CC(/C=C/c2ccccc2)C1 (stereo not given),-,-,-,-,-,-,.,.,.,.,.,.,.
COc1ccc(Cl)cc1NC(=O)Nc1cn(C)nc1C,-,?,.,-,.,-,.,.,.,.,.,.,.
CC(C)CSc1ccc(S(=O)(=O)NCC(=O)O)cc1[N+](=O)[O-],-,278[activator],-,-,-,-,125,-,-,-,-,-,-
COc1ccc(Nc2ccc(S(=O)(=O)N3CCCCCC3)cc2[N+](=O)[O-])cc1,-,.,-,-,-,-,.,-,-,-,-,-,-
CCN(Cc1ccncc1)Cc1c(O)ccc2cc(Br)ccc12,-,-,-,-,-,-,.,.,.,.,.,.,.
Oc1ccccc1-c1nc(/C=C/c2ccccc2)nn1-c1ccccc1,-,-,-,-,-,197.5[activator],106.9,-,-,-,-,-,-
N#C/C(=C\c1ccc(Cl)cc1)c1nc2ncccc2[nH]1,-,-,-,-,-,-39.7,89.5,.,.,.,.,.,.
O=C(NCC1CCCO1)C(c1cccs1)N(Cc1ccccc1Cl)C(=O)c1ccc(-c2ccccc2)[nH]1 (stereo not given),-,-,-,-,.,178[activator],99,-,-,-,-,-,-
COc1ccc(NC(=S)NCCc2ccc(F)cc2)c(OC)c1,-,-,-,-,-,19,88,-,-,-,-,-,-
Cc1onc(-c2ccccc2Cl)c1C(=O)c1ccccc1,-27.7,?,.,7.7,.,-15.7,.,-,-,-,-,-,-
CC1(C)CN=c2s/c(=C\c3ccc(Cl)cc3)c(=O)n2C1,-,-,-,-,-,-,.,.,.,.,.,.,.
Cc1c(N2C(=O)CSC2c2ccc([N+](=O)[O-])cc2)c(=O)n(-c2ccccc2)n1C (stereo not given),163.7[activator],?,.,-,.,-,.,-,-,-,-,-,-
O=Cc1cccn1-c1cccnc1,-,-,-,-,-,-,.,.,.,.,.,.,.
O=C(Cn1c(C(F)(F)F)nc2ccccc21)Nc1ccccc1N1CCOCC1,48,45,-,54,-,-,.,-,-,-,-,-,-
Cc1nc2ccccc2c(=O)n1/N=C/c1ccncc1,-,-,-,.,-,.,.,-,-,-,-,-,-
CNC(=O)c1ccccc1Sc1ccccc1CO,-,?,.,-,.,-,.,-,-,-,-,-,-
O=C(NNC(=O)C1CCCO1)c1ccccc1Cl (stereo not given),.,.,-,.,-,.,.,-,-,-,-,-,-
CCCCC/S(CC1CC1(Cl)Cl)=N\S(=O)(=O)c1ccc(C)cc1 (stereo not given),-,-,-,-,-,-,.,.,.,.,.,.,.
Oc1ccc(N=Cc2ccc(O)c(O)c2)cc1,-,49.0,-,-,-,-,58.8,-,-,-,-,-,-
CN(C)S(=O)(=O)c1cc(NC(=O)COC(=O)Cc2ccc(Br)cc2)ccc1Cl,-,-,-,56.5,-,12.4,77.8,-,-,-,-,-,-
SMILES,RGS4-Gao reg,RGS7-Gao,ABCG2 block,RGS8-Gao reg,ABCB1 inh,RGS16-Gao HTS,RGS4-Gao HTS,Biotin-avidin,RGS8-Gao confirm,RGS7-Gao single,RGS16-Gao conf,RGS4-Gao confirm,RGS19-Gao single
CC1=C(C(=O)OCC2CCCO2)C(c2ccsc2)C2=C(CC(C)(C)CC2=O)N1 (stereo not given),-,-,-,-,-,-,.,.,.,.,.,.,.
COc1ccccc1NS(=O)(=O)CC12CCC(CC1=O)C2(C)C (stereo not given),-,-,-,-,-,-,.,.,.,.,.,.,.
CC(=O)NC(c1ccc(C)cc1)c1cc([N+](=O)[O-])c2cccnc2c1O (stereo not given),-,-,-,-,-,-,.,.,.,.,.,.,.
COc1cc(N(C(=O)Cc2cccs2)C(C(=O)NC2CCCCC2)c2cccc(OC)c2OC)ccc1-n1cnnn1 (stereo not given),-,-,-,-,-,23.9,91.8,-,-,-,-,-,-
NS(=O)(=O)c1ccc(NC(=O)COc2ncnc3c2cnn3-c2ccccc2)cc1,-,-,-,-,-,-,.,.,.,.,.,.,.
O=C(NNc1cccc([N+](=O)[O-])c1)/C(=C\c1cccnc1)NC(=O)c1ccccc1,-,?,.,-,.,-,.,.,.,.,.,.,.
COc1ccc(-c2[nH]ncc2CN2CCC(C(=O)c3ccc(F)cc3)CC2)cc1,-,?,.,-,.,-,.,.,.,.,.,.,.
CCN1CCCC1CNCc1cccc(OC)c1OCc1ccc(F)cc1 (stereo not given),-,-,-,-,-,19.9,90.6,-,-,-,-,-,-
Cc1onc(-c2ccccc2Cl)c1C(=O)Nc1ncn[nH]1,-,-,-,-,-,-1.7,85.8,-,-,-,-,-,-
O=S(=O)(N1CCCCC1)N1CCN(c2cc(Cl)ccc2Cl)CC1,-,-,-,-,-,-,.,.,.,.,.,.,.
